Screening data: PubChem BioAssay, Broad Institute
In the library only some 2.8% were active in any assay of this set; here they are far more common.
CAL PDZ FP-1: CAL PDZ peptide-binding inhibitors, primary screen, biochemical, fluorescence polarization, Cer-tagged CAL PDZ, HTS | AID 504414, 2011 | inhibition, % at 20 µM | purified CAL PDZ, TMR-peptide fluorescence polarization, 1 h | Golgi-associated PDZ and coiled-coil motif-containing protein (Homo sapiens), Q9HD26 | 0.02% of 330,000 active;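 active = highest replicate inhibition of at least 40%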;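 note: plate controls were DMSO neutral control wells for no effect and unlabeled competitor peptide control wells for full effect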
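Test system: purified CerCALP PDZ construct; Compound dosing: one concentration, 20 µM compound; Also added: TMR-labelled reporter peptide T*-PRC34 bound in PDZ groove; Read-out: inhibition from polarization loss; Controls: unlabelled peptide and DMSO controls; Signal: FP readout, S and P plane fluorescence; Incubation: 1 h at RT.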
dFosB act: activators of delta FosB homodimer, primary screen, biochemical, fluorescence polarization, TAMRA-CDK5 oligo, single point; activation, % at 25 µM; AID 493131, 2011; Protein FosB (Mus musculus), P13346; 0.99% of 340,000 active; purified delta FosB; percent of positive-control signal above neutral wells;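 active = mean activation above about 17%, with every replicate also reaching it, limit read from the data, passing the limit was not always enough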
SR-BI HDL uptake: inhibitors of SR-BI mediated HDL lipid uptake, primary screen, ldlA[mSR-BI] cells, fluorescence, single point; ldlA[mSR-BI] CHO cells, DiI-HDL uptake fluorescence, 3 h; inhibition, % at 12.5 µM; 0.96% of 320,000 active; Scavenger receptor class B member 1 (Mus musculus), Q61009;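 active = mean replicate inhibition of at least 70% and a set share of replicates each scoring 70 or more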;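 note: 0% = median of neutral control wells and 100% = median of positive control wells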
Target sequence (Q61009 whole entry, looked up): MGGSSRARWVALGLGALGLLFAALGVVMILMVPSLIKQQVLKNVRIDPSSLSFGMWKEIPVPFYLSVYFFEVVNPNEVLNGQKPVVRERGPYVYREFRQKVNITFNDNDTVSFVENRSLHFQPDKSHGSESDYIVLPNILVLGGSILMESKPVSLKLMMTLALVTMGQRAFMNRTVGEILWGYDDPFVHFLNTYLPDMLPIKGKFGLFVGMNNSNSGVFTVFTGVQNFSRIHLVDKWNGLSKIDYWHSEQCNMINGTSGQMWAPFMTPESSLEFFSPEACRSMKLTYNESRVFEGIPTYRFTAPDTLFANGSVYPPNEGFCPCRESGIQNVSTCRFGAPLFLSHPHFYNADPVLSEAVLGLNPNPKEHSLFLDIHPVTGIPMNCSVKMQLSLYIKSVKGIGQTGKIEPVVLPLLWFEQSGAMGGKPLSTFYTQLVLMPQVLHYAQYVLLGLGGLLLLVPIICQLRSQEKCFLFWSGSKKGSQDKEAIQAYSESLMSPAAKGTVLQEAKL
CAL PDZ FP-2: untagged CAL PDZ binding inhibitors, primary screen, biochemical, fluorescence polarization, HTS; Golgi-associated PDZ and coiled-coil motif-containing protein (Homo sapiens), Q9HD26; purified CAL PDZ, TMR-peptide fluorescence polarization, 1 h; inhibition, % at 24.9 µM; 0.92% of 300,000 active; AID 602252, 2012;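 active = mean inhibition of at least 30% with at least half of replicates also reaching 30%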;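 note: 0% = DMSO neutral control and 100% = excess unlabeled competitor peptide PRC23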
SR-BI uptake up: activators of SR-BI mediated DiI-HDL uptake, primary screen, ldlA[mSR-BI] CHO cells, DiI fluorescence; 0.096% of 320,000 active; activation, % at 12.5 µM; AID 504775, 2011; 3 h; 100 = double the neutral-control signal;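 active = mean replicate activation of at least 60% and every replicate at or above 60%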;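 note: 0% = median plate neutral-control signal and 100% = twice that signal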
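material = CHO ldlA[mSR-BI] cells | medium = Ham's F12 with 0.5% BSA, HEPES 25 mM, pH 7.4 | reagent = fluorescent DiI-HDL, 10 µg/mL final | compound dosing = single-point compound dose | incubation = 3 h, 37 °C | measured by = bottom-read fluorescence, 550/595 nm | measure = HDL uptake via cellular fluorescence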
Starred values were filed as active, the others as inactive; . = no result given.

SMILES | CAL PDZ FP-1 | dFosB act | SR-BI HDL uptake | CAL PDZ FP-2 | SR-BI uptake up
O=C(NC(Cc1ccccc1)C(=O)O)/C(=C/c1ccccc1)NC(=O)c1ccco1 (stereo not drawn) | 0 | 2 | -18 | 63* | 18
CC(=O)Oc1ccc(-c2ccc(C(=O)Nc3cccc(S(=O)(=O)N4CCOCC4)c3)cc2)cc1 | 0 | 7 | 81* | -3 | -81
COc1ccc2c(=O)cc(-c3ccncc3)oc2c1OC | -3 | 0 | 2 | -6 | -2
COc1ccccc1CNC(=O)CN1C(=O)c2ccc([N+](=O)[O-])cc2C1=O | -2 | 0 | . | -3 | .
CC1CCN(S(=O)(=O)c2ccc(NC(=O)C3CCN(C(=O)c4ccco4)CC3)cc2)CC1 | -3 | -12 | . | -3 | .
CN(C(=O)c1ccc(NC(=O)Cc2cccc(NC(=O)C3CCN(C(=O)CCc4ccccc4)CC3)c2)cc1)C1CCCC1 | -2 | -9 | 71* | -2 | -71
COc1ccc(N(CC(=O)NCCSc2ccc(C)cc2)S(=O)(=O)c2ccccc2)c(OC)c1 | -1 | -9 | 32 | 40* | -32
COc1ccc(Nc2cc(C(=O)N3CCc4ccccc4C3)c3ccccc3n2)c(OC)c1 | -1 | 3 | 78* | -1 | -78
O=C(NC1CC2CCC1C2)c1ccco1 (stereo not drawn) | -2 | 6 | . | -1 | .
Cc1c(C)c2ccc(OC(C)C(=O)NCCCn3ccnc3)c(C)c2oc1=O (stereo not drawn) | 0 | -5 | 4 | 71* | -4
Cc1nc(NC(=O)c2cccc(-c3cc4ccccc4oc3=O)c2)ccc1Br | -2 | 168* | 21 | . | -21
CC(C)(C)C(=O)Nc1ccc(C(=O)N/N=C/c2ccccc2OC(=O)c2ccccc2)cc1 | -5 | 7 | 122* | -1 | -122
COc1ccc(/C=N/NC(=O)c2cc(-c3cccnc3)nc3ccccc23)c(OC)c1 | -2 | -1 | 74* | 0 | -74
CC(NC(=O)c1ccc(C(=O)c2ccccc2)cc1)c1ccc(S(N)(=O)=O)cc1 (stereo not drawn) | -2 | -4 | 8 | 0 | -8
O=[N+]([O-])c1ccc(Sc2nccn2Cc2ccccc2)cc1 | 0 | -12 | 1 | 30* | -1
Cc1ccc(-c2nnc(NCc3nc4ccccc4[nH]3)c3ccccc23)cc1S(=O)(=O)N1CCCCC1 | -2 | 80* | -18 | . | 18
C/C(CCc1ccc2c(c1)OCO2)=N\NC(=S)NC(C)C | 13 | -5 | 77* | -1 | -77
CCOC(=O)CCS(=O)(=O)c1nc(-c2ccccc2)cc(C(F)(F)F)n1 | -1 | -21 | -9 | 3 | 9
CCN(CC)C(=O)Cn1cc(C(=O)C(=O)N2CCN(Cc3ccc4c(c3)OCO4)CC2)c2ccccc21 | 0 | -8 | 30 | -3 | .
COc1ccc(CCNC(=O)c2ccc(Cl)cc2)cc1OC | 0 | -1 | 28 | 6 | -18
CN(C(=O)C1CCC(=O)N(CCc2ccc(Cl)cc2)C1)C1CCOCC1 (stereo not drawn) | -1 | 2 | -4 | -2 | 4
Fc1cccc(/C=N/Nc2cc(N3CCOCC3)ncn2)c1 | -1 | 1 | 5 | -3 | -5
CC1CCC(NC(=O)COC(=O)C2=NN(c3ccccc3)C(=O)CC2)CC1 (stereo not drawn) | -1 | -7 | -13 | . | 13
O=C(Nc1ccccc1N1CCCC1)c1cccc(-c2cc3ccccc3oc2=O)c1 | 0 | -7 | 36 | -4 | -36
COc1ccc(NC(=O)CN2C(=O)NC3(CCCC3)C2=O)c(OC)c1 | -1 | 2 | . | -4 | .
O=C(Nc1nc2ccc(Br)cc2s1)c1ccco1 | -4 | -3 | 93* | . | -93
Cn1nnnc1SCCNC(=O)C1CCC(=O)N(Cc2ccc(Cl)cc2)C1 (stereo not drawn) | -3 | -2 | -2 | 5 | 2
